According to ChEMBL document CHEMBL4325893, “Synthesis and antibacterial profiles of targeted triclosan derivatives” (2019):
Values after ≈ are worked out from the molar mass of the structure shown.

Columns and labels:
[1] = system: Staphylococcus epidermidis; experiment: Antibacterial activity against Staphylococcus epidermidis 155 after 18 hrs; format: functional; settings: Staphylococcus epidermidis, 155, 18 h
Method in brief: (§1)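 Broth microdilution in Nutrient Broth No. 2; stocks in ethanol diluted to 0.01–128 µg/ml (triclosan) or 0.25–256 µg/ml (glycosides). Overnight 37 °C NB2 cultures diluted 1 in 10^4 in saline and added to the dilutions. Incubation at 37 °C with agitation, OD read every 15 min; MIC is the lowest concentration preventing any OD rise after 18 h.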

Staphylococcus aureus [2] = experiment: Antibacterial activity against Staphylococcus aureus ATCC 25923 after 18 hrs; format: functional; settings: ATCC 25923, 18 h; method in brief: as §1
Escherichia coli [3] = experiment: Antibacterial activity against Escherichia coli 700728 after 18 hrs; format: functional; settings: Escherichia coli, 700728, 18 h; method in brief: as §1
Streptococcus agalactiae = experiment: Antibacterial activity against Streptococcus agalactiae OCC 182 after 18 hrs; format: functional; settings: OCC 182, 18 h
Method in brief: (§2)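 Broth microdilution in Nutrient Broth No. 2. Ethanol stocks were diluted in broth to 0.01–128 µg/ml for triclosan and 0.25–256 µg/ml for glycosides. Overnight 37°C NB2 cultures were diluted 1 in 10^4 in saline and added to the wells. Plates were incubated at 37°C with OD read every 15 min after agitation. MIC was the lowest concentration giving no OD increase at 18 h.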

Bacillus cereus = experiment: Antibacterial activity against Bacillus cereus ATCC 14579 after 18 hrs; format: functional; settings: ATCC 14579, 18 h; method in brief: as §1
Streptococcus pneumoniae [4] = experiment: Antibacterial activity against Streptococcus pneumoniae ATCC 49619 after 18 hrs; format: functional; settings: ATCC 49619, 18 h; method in brief: as §2
Pseudomonas aeruginosa = experiment: Antibacterial activity against Pseudomonas aeruginosa ATCC 27853 after 18 hrs; format: functional; settings: ATCC 27853, 18 h; method in brief: as §1
[5] = system: Salmonella enterica subsp. enterica serovar Abony; experiment: Antibacterial activity against Salmonella enterica subspecies enterica serotype Abony NCTC 6017 after 18 hrs; format: functional; settings: NCTC 6017, 18 h; method in brief: as §1
Klebsiella pneumoniae = experiment: Antibacterial activity against Klebsiella pneumoniae ATCC 13883 after 18 hrs; format: functional; settings: ATCC 13883, 18 h; method in brief: as §1
Staphylococcus aureus [6] = experiment: Antibacterial activity against Staphylococcus aureus ATCC 6538 after 18 hrs; format: functional; settings: ATCC 6538, 18 h; method in brief: as §1
Salmonella enteritidis = experiment: Antibacterial activity against Salmonella enterica subspecies enterica serotype Enteritidis 13076 after 18 hrs; format: functional, Salmonella enterica subsp. enterica serovar Enteritidis; settings: Salmonella enterica, 13076, 18 h; method in brief: as §1
Citrobacter freundii = experiment: Antibacterial activity against Citrobacter freundii OCC 851 after 18 hrs; format: functional; settings: OCC 851, 18 h; method in brief: as §1
Streptococcus pyogenes = experiment: Antibacterial activity against Streptococcus pyogenes ATCC 19615 after 18 hrs; format: functional; settings: ATCC 19615, 18 h; method in brief: as §2
Staphylococcus aureus [7] = experiment: Antibacterial activity against Staphylococcus aureus ATCC 29213 after 18 hrs; format: functional; settings: ATCC 29213, 18 h; method in brief: as §1
[8] = Antibacterial activity against Salmonella enterica subspecies enterica serotype Nottingham NCTC 7832 after 18 hrs; format: functional, Salmonella enterica subsp. enterica serovar Nottingham; settings: NCTC 7832, 18 h; method in brief: as §1
Escherichia coli [9] = experiment: Antibacterial activity against Escherichia coli ATCC 10536 after 18 hrs; format: functional; settings: ATCC 10536, 18 h; method in brief: as §1
Klebsiella aerogenes = experiment: Antibacterial activity against Klebsiella aerogenes NCTC 8167 after 18 hrs; format: functional; settings: NCTC 8167, 18 h; method in brief: as §1
Escherichia coli [10] = experiment: Antibacterial activity against Escherichia coli OCC 122 after 18 hrs; format: functional; settings: OCC 122, 18 h; method in brief: as §1
Enterococcus faecalis [11] = experiment: Antibacterial activity against Enterococcus faecalis ATCC 29212 after 18 hrs; format: functional; settings: ATCC 29212, 18 h; method in brief: as §1
[12] = system: Staphylococcus epidermidis; experiment: Antibacterial activity against Staphylococcus epidermidis ATCC 14990 after 18 hrs; format: functional; settings: ATCC 14990, 18 h; method in brief: as §1
Escherichia hermannii = experiment: Antibacterial activity against Escherichia hermannii 33650 after 18 hrs; format: functional; settings: Atlantibacter hermannii, 33650, 18 h; method in brief: as §1
Enterococcus faecalis [13] = experiment: Antibacterial activity against Enterococcus faecalis ATCC 33186 after 18 hrs; format: functional; settings: ATCC 33186, 18 h; method in brief: as §1
Cronobacter sakazakii = experiment: Antibacterial activity against Cronobacter sakazakii 29544 after 18 hrs; format: functional; settings: Cronobacter sakazakii, 29544, 18 h; method in brief: as §1
Proteus vulgaris = experiment: Antibacterial activity against Proteus vulgaris OCC 195 after 18 hrs; format: functional; settings: OCC 195, 18 h; method in brief: as §1
Hafnia alvei = experiment: Antibacterial activity against Hafnia alvei 13337 after 18 hrs; format: functional; settings: Hafnia alvei, 13337, 18 h; method in brief: as §1
[14] = system: Staphylococcus epidermidis; experiment: Antibacterial activity against Staphylococcus epidermidis ATCC 12228 after 18 hrs; format: functional; settings: ATCC 12228, 18 h; method in brief: as §1
[15] = Antibacterial activity against Salmonella enterica subspecies enterica serotype Arizonae OCC 706 after 18 hrs; format: functional, Salmonella enterica subsp. enterica serovar Arizonae; settings: OCC 706, 18 h; method in brief: as §1
Streptococcus pneumoniae [16] = experiment: Antibacterial activity against Streptococcus pneumoniae 6305 after 18 hrs; format: functional; settings: Streptococcus pneumoniae, 6305, 18 h; method in brief: as §2
Bacillus subtilis = experiment: Antibacterial activity against Bacillus subtilis NCTC 10073 after 18 hrs; format: functional; settings: NCTC 10073, 18 h; method in brief: as §1

MIC [1]: 8 to 16 µg/mL (≈ 17.7 to 35.4 µM)
MIC (Staphylococcus aureus [2]): 4 to 8 µg/mL (≈ 8.86 to 17.7 µM)
MIC (Escherichia coli [3]): 8 to 64 µg/mL (≈ 17.7 to 142 µM)
MIC (Streptococcus agalactiae): 256 µg/mL (≈ 567 µM)
MIC (Bacillus cereus): 256 µg/mL (≈ 567 µM)
MIC (Streptococcus pneumoniae [4]): 128 µg/mL (≈ 283 µM)
MIC (Pseudomonas aeruginosa): > 256 µg/mL
MIC [5]: 16 to 32 µg/mL (≈ 35.4 to 70.8 µM)
MIC (Klebsiella pneumoniae): 0.5 µg/mL (≈ 1.11 µM)
MIC (Staphylococcus aureus [6]): 4 to 8 µg/mL (≈ 8.86 to 17.7 µM)
MIC (Salmonella enteritidis): 16 to 32 µg/mL (≈ 35.4 to 70.8 µM)
MIC (Citrobacter freundii): 64 µg/mL (≈ 142 µM)
MIC (Streptococcus pyogenes): 32 µg/mL (≈ 70.8 µM)
MIC (Staphylococcus aureus [7]): 4 to 8 µg/mL (≈ 8.86 to 17.7 µM)
MIC [8]: 16 to 32 µg/mL (≈ 35.4 to 70.8 µM)
MIC (Escherichia coli [9]): 8 to 64 µg/mL (≈ 17.7 to 142 µM)
MIC (Klebsiella aerogenes): 32 µg/mL (≈ 70.8 µM)
MIC (Escherichia coli [10]): 8 to 64 µg/mL (≈ 17.7 to 142 µM)
MIC (Enterococcus faecalis [11]): 16 µg/mL (≈ 35.4 µM)
MIC [12]: 8 to 16 µg/mL (≈ 17.7 to 35.4 µM)
MIC (Escherichia hermannii): 16 µg/mL (≈ 35.4 µM)
MIC (Enterococcus faecalis [13]): 16 µg/mL (≈ 35.4 µM)
MIC (Cronobacter sakazakii): 64 µg/mL (≈ 142 µM)
MIC (Proteus vulgaris): 64 µg/mL (≈ 142 µM)
MIC (Hafnia alvei): 4 µg/mL (≈ 8.86 µM)
MIC [14]: 8 to 16 µg/mL (≈ 17.7 to 35.4 µM)
MIC [15]: 16 to 32 µg/mL (≈ 35.4 to 70.8 µM)
MIC (Streptococcus pneumoniae [16]): 128 µg/mL (≈ 283 µM)
MIC (Bacillus subtilis): 256 µg/mL (≈ 567 µM)
SMILES: OC[C@H]1O[C@@H](Oc2cc(Cl)ccc2Oc2ccc(Cl)cc2Cl)[C@H](O)[C@@H](O)[C@@H]1O
